Data: ChEMBL document CHEMBL2401696, “Stereoselective synthesis and anti-proliferative effects on prostate cancer evaluation of 5-substituted-3,4-diphenylfuran-2-ones” (Eur J Med Chem, 2013)
pIC50: −log10 of the molar value. The source made the active and inactive calls. No cut-off for these calls is given here.

Assays:
PC-3 [1] = test: Antiproliferative activity against human PC3 cells expressing PCDNA after 72 hrs by MTT assay; assay type: functional, cell-based; settings: PC-3, 72 h
Outline: (§1)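 Cells (PC3 and its PCDNA- and SKP2-transfected lines, DU145) grown in RPMI 1640 with 10% FBS; G418 added for transfected lines. Exponential cells seeded 1 × 10⁴/well, 24 h at 37 °C, then fresh medium with compounds at several concentrations for 72 h. MTT 1–3 h at 37 °C, dissolved in 4% HCl/96% isopropanol, absorbance 570 nm. Triplicate per concentration; IC50 from dose–response curves.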

[2] = target: T1, Prostaglandin G/H synthase 2 (Ovis aries) (UniProt P79208); test: Inhibition of ovine COX-2 assessed as using arachidonic acid as substrate at 10 uM preincubated for 5 mins prior to substrate addition measured after 2 hrs by enzyme immunoassay relative to control; settings: in the assay text read “after 2 mins” for “after 2 hrs”
T1 sequence (whole entry): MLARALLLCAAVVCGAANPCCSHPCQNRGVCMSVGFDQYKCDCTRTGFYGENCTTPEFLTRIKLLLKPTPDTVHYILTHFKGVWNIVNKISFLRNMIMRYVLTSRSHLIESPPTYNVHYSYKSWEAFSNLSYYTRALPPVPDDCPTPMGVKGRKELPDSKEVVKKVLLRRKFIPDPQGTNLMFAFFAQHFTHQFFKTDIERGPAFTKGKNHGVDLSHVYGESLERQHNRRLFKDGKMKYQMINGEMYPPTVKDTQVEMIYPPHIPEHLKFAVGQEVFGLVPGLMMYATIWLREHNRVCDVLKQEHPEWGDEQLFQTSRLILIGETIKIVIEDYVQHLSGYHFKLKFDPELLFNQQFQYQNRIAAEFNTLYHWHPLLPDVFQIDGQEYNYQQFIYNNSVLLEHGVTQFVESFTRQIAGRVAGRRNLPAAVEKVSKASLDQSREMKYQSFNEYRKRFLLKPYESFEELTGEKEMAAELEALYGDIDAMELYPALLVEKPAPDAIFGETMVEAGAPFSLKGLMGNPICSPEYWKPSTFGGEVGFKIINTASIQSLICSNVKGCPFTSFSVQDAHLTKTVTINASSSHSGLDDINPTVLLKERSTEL
Outline: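 Ovine COX-1 or COX-2 with heme in 0.1 M Tris-HCl pH 8.0, 5 mM EDTA, 2 mM phenol; compound (0.001–100 µM final, DMSO stocks) preincubated 5 min at 37 °C, then arachidonic acid added, stopped with 1 M HCl after 2 min. PGF2α (SnCl2 reduction) quantified by competitive EIA at 412 nm; % inhibition vs controls; mean of two determinations.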

[3] = target: T2, Prostaglandin G/H synthase 1 (Ovis aries, UniProt P05979); test: Inhibition of ovine COX-1 assessed as using arachidonic acid as substrate preincubated for 5 mins prior to substrate addition […] by enzyme immunoassay
T2 sequence (P05979 whole entry): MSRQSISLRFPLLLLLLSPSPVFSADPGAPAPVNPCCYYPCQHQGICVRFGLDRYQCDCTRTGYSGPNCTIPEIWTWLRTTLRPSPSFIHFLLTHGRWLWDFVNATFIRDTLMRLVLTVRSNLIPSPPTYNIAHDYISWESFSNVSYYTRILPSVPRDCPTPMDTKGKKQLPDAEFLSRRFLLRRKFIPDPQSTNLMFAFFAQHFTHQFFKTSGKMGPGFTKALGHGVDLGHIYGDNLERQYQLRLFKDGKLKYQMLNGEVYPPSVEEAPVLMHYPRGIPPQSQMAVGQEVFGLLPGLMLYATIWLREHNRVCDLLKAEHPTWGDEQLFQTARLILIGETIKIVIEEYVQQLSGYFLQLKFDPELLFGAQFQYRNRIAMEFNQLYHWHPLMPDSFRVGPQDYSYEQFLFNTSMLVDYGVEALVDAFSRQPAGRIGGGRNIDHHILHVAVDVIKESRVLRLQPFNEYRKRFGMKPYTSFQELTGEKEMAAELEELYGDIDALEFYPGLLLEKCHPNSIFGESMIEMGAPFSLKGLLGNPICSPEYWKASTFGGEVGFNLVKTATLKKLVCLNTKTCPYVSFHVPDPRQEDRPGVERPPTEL

[4] = target: T3, Prostaglandin G/H synthase 1 (Ovis aries) (UniProt P05979); test: Inhibition of ovine COX-1 assessed as using arachidonic acid as substrate at 10 uM preincubated for 5 mins prior to substrate addition […] by enzyme immunoassay relative to control
T3 sequence (whole entry): T2 sequence (P05979 whole entry)

PC-3 [5] = test: Antiproliferative activity against human PC3 cells expressing SKP2 after 72 hrs by MTT assay; assay type: functional, cell-based; settings: PC-3, 72 h; outline: as §1
DU-145 [6] = test: Antiproliferative activity against human DU145 cells after 72 hrs by MTT assay; assay type: functional, cell-based; settings: DU-145, 72 h; outline: as §1
PC-3 [7] = test: Antiproliferative activity against human PC3 cells after 72 hrs by MTT assay; assay type: functional, cell-based; settings: PC-3, 72 h; outline: as §1
[8] = target: T4, Prostaglandin G/H synthase 2 (Ovis aries, UniProt P79208); test: Inhibition of ovine COX-2 assessed as using arachidonic acid as substrate preincubated for 5 mins prior to substrate addition measured […] by enzyme immunoassay
T4 sequence (P79208 whole entry): T1 sequence (whole entry)

[9] = target: T1, Prostaglandin G/H synthase 2 (Ovis aries); test: Inhibition of ovine COX-2 assessed as using arachidonic acid as substrate at 10 uM preincubated for 5 mins prior to substrate addition measured after 2 mins by enzyme immunoassay relative to control
DU-145 [10] = test: Cell cycle arrest in human DU145 cells assessed as accumulation at G0/G1 phase at 5 uM after 12 hrs by propidium iodide staining-based flow cytometric analysis (reference value: 40.91%); assay type: functional
DU-145 [11] = test: Cell cycle arrest in human DU145 cells assessed as accumulation at G2/M phase at 20 uM after 12 hrs by propidium iodide staining-based flow cytometric analysis (reference value: 10.97%); assay type: functional
DU-145 [12] = test: Cell cycle arrest in human DU145 cells assessed as accumulation at S phase at 5 uM after 12 hrs by propidium iodide staining-based flow cytometric analysis (reference value: 44.93%); assay type: functional
DU-145 [13] = test: Induction of apoptosis in human DU145 cells assessed as formation of apoptotic bodies at 5 to 20 uM after 48 hrs by DAPI staining-based fluorescence microscopic analysis; assay type: functional, cell-based
Outline: (§2)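 DU145 seeded 2 × 10⁴ per 60-mm plate, 24 h, then treated 48 h; PBS-washed twice, fixed 3.7% paraformaldehyde 10 min at room temperature, DAPI-stained 10 min at room temperature; nuclei scored for chromatin condensation and apoptotic bodies.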

DU-145 [14] = test: Cell cycle arrest in human DU145 cells assessed as accumulation at G0/G1 phase at 20 uM after 12 hrs by propidium iodide staining-based flow cytometric analysis (reference value: 40.91%); assay type: functional
DU-145 [15] = test: Cell cycle arrest in human DU145 cells assessed as accumulation at S phase at 15 uM after 12 hrs by propidium iodide staining-based flow cytometric analysis (reference value: 44.93%); assay type: functional
DU-145 [16] = test: Cell cycle arrest in human DU145 cells assessed as accumulation at G0/G1 phase at 15 uM after 12 hrs by propidium iodide staining-based flow cytometric analysis (reference value: 40.91%); assay type: functional
DU-145 [17] = test: Cell cycle arrest in human DU145 cells assessed as accumulation at G2/M phase at 5 uM after 12 hrs by propidium iodide staining-based flow cytometric analysis (reference value: 10.97%); assay type: functional
DU-145 [18] = test: Cell cycle arrest in human DU145 cells assessed as accumulation at G2/M phase at 15 uM after 12 hrs by propidium iodide staining-based flow cytometric analysis (reference value: 10.97%); assay type: functional
DU-145 [19] = test: Cell cycle arrest in human DU145 cells assessed as accumulation at S phase at 20 uM after 12 hrs by propidium iodide staining-based flow cytometric analysis (reference value: 44.93%); assay type: functional
DU-145 [20] = test: Induction of apoptosis in human DU145 cells assessed as chromosomal condensation at 5 to 20 uM after 48 hrs by DAPI staining-based fluorescence microscopic analysis; assay type: functional, cell-based; outline: as §2
DU-145 [21] = test: Cell cycle arrest in human DU145 cells assessed as accumulation at G0/G1 phase after 12 hrs by propidium iodide staining-based flow cytometric analysis; assay type: functional

Structure (SMILES) | pIC50 (PC-3 [1]) | inhibition [2] | inhibition [4] | pIC50 (PC-3 [5]) | pIC50 (DU-145 [6]) | pIC50 (PC-3 [7]) | pIC50 [8] | inhibition [9] [%] | further results
COc1ccc(/C=C2\OC(=O)C(c3ccccc3)=C2c2ccc(S(C)(=O)=O)cc2)cc1 | < 4.30 | 16.7% | 65.9% | < 4.30 |  |  |  |  | pIC50 [3]: 5.09
COc1ccccc1/C=C1\OC(=O)C(c2ccc(F)cc2)=C1c1ccc(S(C)(=O)=O)cc1 | 4.74 | 45.6% | inactive | 4.60 | < 4.30 | < 4.30 | 4.86 |  | 
CC(C)=C1OC(=O)C(c2ccccc2Cl)=C1c1ccc(S(C)(=O)=O)cc1 | 4.39 |  | 18.6% | 4.81 | < 4.30 | < 4.30 |  | 24.1 | 
COc1ccccc1/C=C1\OC(=O)C(c2ccccc2)=C1c1ccc(S(C)(=O)=O)cc1 | < 4.10 |  | 71% | < 4.05 |  |  | 5.52 | 72.6 | pIC50 [3]: 5.51
COc1cc(/C=C2\OC(=O)C(c3ccc(F)cc3)=C2c2ccc(S(C)(=O)=O)cc2)ccc1O | < 4.30 | 43.6% |  | 4.97 | < 4.30 | < 4.30 | 4.75 |  | 
CS(=O)(=O)c1ccc(C2=C(c3ccccc3Cl)C(=O)O/C2=C\c2ccccc2)cc1 | < 4.30 | 59.1% |  | 5.26 | < 4.30 | < 4.30 | 5.14 |  | 
COC1(C)OC(=O)C(c2ccccc2Cl)=C1c1ccc(S(C)(=O)=O)cc1 (stereo not given) | 5.29 | 43.3% |  | 5.29 | 4.60 | 4.70 | 4.92 |  | Activity (DU-145 [10]): 42.22%; Activity (DU-145 [11]): 6.28%; Activity (DU-145 [12]): 43.24%; Activity (DU-145 [13]): Active; Activity (DU-145 [14]): 64.51%; Activity (DU-145 [15]): 29.17%; Activity (DU-145 [16]): 60%; Activity (DU-145 [17]): 10.97%; Activity (DU-145 [18]): 7.53%; Activity (DU-145 [19]): 27.26%; Activity (DU-145 [20]): Active; Activity (DU-145 [21]): Dose-dependent effect
CS(=O)(=O)c1ccc(C2=C(c3ccc(F)cc3)C(=O)OC2)cc1 | < 4.30 | 66.9% | 28.5% | < 4.30 |  |  | 5.04 |  | 
COc1ccc(/C=C2\OC(=O)C(c3ccccc3Cl)=C2c2ccc(S(C)(=O)=O)cc2)cc1 | < 4.30 | inactive | 61.2% | < 4.30 |  |  |  |  | pIC50 [3]: 5.07
COc1ccccc1/C=C1\OC(=O)C(c2ccccc2Cl)=C1c1ccc(S(C)(=O)=O)cc1 | 4.59 |  | inactive | 4.34 | < 4.30 | < 4.30 | 4.84 | 44.2 | 
CS(=O)(=O)c1ccc(C2=C(c3ccccc3Cl)C(=O)O/C2=C\c2cccc([N+](=O)[O-])c2)cc1 | < 4.30 |  | 7.01% | < 4.30 |  |  | 5.15 | 59.2 | 
CS(=O)(=O)c1ccc(C2=C(c3ccccc3Cl)C(=O)O/C2=C\c2ccc(Cl)cc2)cc1 | < 4.30 |  | inactive | < 4.30 |  |  |  | 32.7 | 
